PTK2B oligo ant – antagonists of human Pyk2 oligomerization. Q14289. Q293 cells, Pyk2 FERM NanoBiT luminescence; stronger effect = lower value. z-score (the deposit names both 25 µM and 10 µM). 99,000 compounds, 0.83% hits;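 active = Z-score of -3 or lower, scaled per plate to the spread of control and sample wells; inactive = z-score above -3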;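 note: negative z-score means lost luminescence so less FERM oligomerization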
Target sequence (Q14289 whole entry, looked up): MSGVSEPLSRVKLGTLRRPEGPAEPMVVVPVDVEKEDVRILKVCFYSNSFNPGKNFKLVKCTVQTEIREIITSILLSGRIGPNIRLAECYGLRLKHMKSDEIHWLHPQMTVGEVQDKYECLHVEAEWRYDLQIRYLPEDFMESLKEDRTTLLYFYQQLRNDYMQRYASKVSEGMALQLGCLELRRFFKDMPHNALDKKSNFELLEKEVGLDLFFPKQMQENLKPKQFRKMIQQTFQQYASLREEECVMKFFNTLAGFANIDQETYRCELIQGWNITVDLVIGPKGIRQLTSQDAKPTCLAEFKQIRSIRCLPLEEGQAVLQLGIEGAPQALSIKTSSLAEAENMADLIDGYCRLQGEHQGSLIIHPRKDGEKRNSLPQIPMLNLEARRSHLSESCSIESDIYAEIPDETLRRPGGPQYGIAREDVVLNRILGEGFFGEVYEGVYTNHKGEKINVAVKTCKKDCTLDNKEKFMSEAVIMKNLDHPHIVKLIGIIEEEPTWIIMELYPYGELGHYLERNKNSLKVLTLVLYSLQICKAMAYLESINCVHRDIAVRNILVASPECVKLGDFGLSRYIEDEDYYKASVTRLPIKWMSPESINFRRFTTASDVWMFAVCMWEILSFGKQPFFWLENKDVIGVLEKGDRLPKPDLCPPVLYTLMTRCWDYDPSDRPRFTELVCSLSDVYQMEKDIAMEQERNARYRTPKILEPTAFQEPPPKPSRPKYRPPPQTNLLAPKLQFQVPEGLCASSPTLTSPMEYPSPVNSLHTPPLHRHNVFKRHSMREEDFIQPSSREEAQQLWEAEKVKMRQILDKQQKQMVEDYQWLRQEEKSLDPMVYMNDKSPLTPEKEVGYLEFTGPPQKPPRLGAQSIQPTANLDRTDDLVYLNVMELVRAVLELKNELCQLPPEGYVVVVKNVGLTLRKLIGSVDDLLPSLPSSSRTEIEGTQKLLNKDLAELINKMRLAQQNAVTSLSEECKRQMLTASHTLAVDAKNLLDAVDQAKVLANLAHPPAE
Jurkat tox 60K – reduces viability or proliferation of Jurkat cells; inhibition, % at 4 µM; AID 463; 56,000 compounds, 1.2% hits; Jurkat E6.1 viability, ATP luminescence, 48 h;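 active = inhibition above the mean inhibition of all tested compounds plus 3 SD, cut at about 28% in these data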
MT1-MMP txn act – activates MT1-MMP transcription | activation factor at 10 µM | 86,000 compounds, 0.16% hits | HT1080 MT1-MMP promoter luciferase reporter, luminescence, overnight; stronger effect = higher value;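 active = activation factor of at least 2 for MT1-MMP transcription at 10 µM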
HUVEC inhibit – blocks proliferation of human endothelial cells | HUVEC proliferation, CellTiter-Glo luminescence, 72 h; stronger effect = lower value | viability, % at 10 µM (by protocol) | 86,000 compounds, 1.1% hits | AID 648;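 active = viability at or below 30%; inactive = viability above 30%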;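 note: 100% = median luminescence of DMSO-only cell control wells on each plate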
H69AR growth 86K – growth inhibitors of human H69AR lung tumor cells | AID 598 | viability, % at 10 µM | H69AR lung tumor viability, ATP luminescence, 72 h; stronger effect = lower value | 85,000 compounds, 6% hits;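 active = viability at or below 40%; inactive = viability above 40%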;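 note: multidrug resistant small cell line overexpressing MRP-1 efflux transporter; 100% = mean luminescence of untreated control wells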
Fibroblast inh – blocks proliferation of human lung fibroblasts; LL 47 human lung fibroblast viability, ATP luminescence; stronger effect = lower value; viability, % at 10 µM; 85,000 compounds, 1.1% hits;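 active = viability at or below 50% in the single dose screen; inactive = viability above 50%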;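 note: compound exposure lasted 72 h before the ATP readout; 100% = median luminescence of untreated cell-only wells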
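Material: human LL 47 lung fibroblast cells; quantity: 1,150 cells/well; medium: IMEM plus 15% FBS; doses: 0.1% DMSO in all compound wells; timing: overnight attachment after seeding, then 72 h compound exposure at 37 °C; detection: CellTiter-Glo luminescence; measure: % viability of median cell-only signal; controls: cell-only wells, no compound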
* marks the source's active call; other numbers are inactive results; / = not tested or not shown. An excerpt weighted towards active compounds, which were near 5.9% of everything screened.

SMILES | PTK2B oligo ant | Jurkat tox 60K | MT1-MMP txn act | HUVEC inhibit | H69AR growth 86K | Fibroblast inh
CCOC(=O)C1=C(C)N(CCC(=O)O)C(=O)NC1c1ccccc1Cl (centres undefined) | / | / | 1.1 | / | / | /
COc1ccc(NC2CC(=O)N(CCc3ccccc3)C2=O)cc1 (centres undefined) | -0.56 | / | 1.2 | 104 | 109 | 105
CCN(CC)CCN(C)Cc1ccc(Br)cc1 | 0.44 | / | 1.1 | 91 | 68 | 94
COc1ccc(-c2cn3c4c(sc3n2)CCCC4)cc1 | -1.7 | 4 | / | 77 | 64 | 83
COc1ccc(NC(=O)Cn2nnc(-c3ccccc3NC(=O)c3cccs3)n2)cc1 | -0.29 | -2 | 1 | 32 | 7.5* | /
COC(=O)C1=C(O)/C(=C\c2ccc(CNC(=O)C(=O)Nc3ccc(C)cc3)o2)N=C1C | 0.31 | / | 1.1 | 60 | 25* | 25*
Cc1cccc(Cn2c(=O)n(-c3ccc(CC(=O)NCc4ccco4)cc3)c(=O)c3sccc32)c1 | / | / | / | 89 | 20* | 87
O=C(Nc1sc2c(c1C(=O)O)CCC2)c1ccco1 | -0.02 | / | / | / | / | /
COc1ccc(OC)c(C2C3=C(CCCC3=O)Nc3nc4ccccc4n32)c1 (centres undefined) | / | 16 | 1.1 | / | / | /
CC(C)C(c1nnnn1C(C)(C)C)N1CCN(c2cccc(Cl)c2)CC1 (centres undefined) | -1.1 | -6 | 1.2 | 98 | 73 | 98
C=CCn1cc(C(=O)NCCCOCC)c(=O)c2cc(S(=O)(=O)N(CC)CC)ccc21 | -0.64 | -4 | 1 | 101 | 84 | 106
Oc1ccccc1-c1cc(-c2ccco2)[nH]n1 | -0.54 | / | 2.1* | 97 | 70 | 80
O=C(COC(=O)[C@H](Cc1ccccc1)NC(=O)c1ccco1)NCc1ccccc1 | -0.14 | / | / | / | / | /
Cc1ccc2ccc(C3C(=O)c4ccccc4C3=O)nc2c1 | 0.43 | / | 1.3 | 71 | 59 | 56
COc1cccc(-c2nc(CS(=O)(=O)CC(=O)Nc3cc(C)ccc3C)c(C)o2)c1 | / | 4 | 1.1 | 95 | 20* | 103
CCOc1ccc2nc(NC(=O)c3ccc(OC)c(S(=O)(=O)N4CCOCC4)c3)sc2c1 | -3.7* | / | 1 | 69 | 52 | 95
COc1ccc(N2C(=O)CC(Sc3nc(C)c4c(n3)CCCC4)C2=O)cc1 (centres undefined) | 1 | 30 | 1.2 | 60 | 25* | 81
COc1ccc(CC(=O)Nc2ccc(-c3nc4cc(C)ccc4o3)c(O)c2)cc1OC | 0.82 | 5 | 1.2 | 91 | 49 | 40*
O/N=C1\CC/C(=N\O)c2nn(-c3ccccc3Cl)nc21 | -0.33 | -3 | 1.1 | 77 | / | 47*
COc1ccc(Nc2nc(N3CCCCC3)nc(N3CCCCC3)n2)c(OC)c1 | 0.09 | -3 | 1.2 | 96 | 86 | 94
CC(C)c1ccc(-c2nc(N3CCCCCC3)nc3n[nH]c(N)c23)cc1 | -4.3* | / | / | 73 | 41 | 81
CCC(Sc1nc(C)cc(C)n1)C(=O)Nc1ccc(Cl)cn1 (centres undefined) | -0.18 | / | 2* | 104 | 90 | 98
CC(C)(C)C(=O)/C=c1\[nH]c(=O)/c(=C\c2ccc(F)cc2)s1 | -1.3 | / | / | 66 | 18* | 75
COc1ccccc1-c1cc(C(F)(F)F)nc(S(=O)(=O)CCCC(=O)N2CCCCC2C)n1 (centres undefined) | -1.1 | 58* | 0.9 | / | / | /
Cc1ccc(-n2nnc3c(=O)n(Cc4cccc(C)c4)cnc32)cc1 | / | -9 | 1.1 | 106 | 102 | 99
SMILES | PTK2B oligo ant | Jurkat tox 60K | MT1-MMP txn act | HUVEC inhibit | H69AR growth 86K | Fibroblast inh
Cc1ccc(-c2nnn(CC(=O)N(Cc3cccs3)C(C(=O)NC3CCCCC3)c3ccco3)n2)o1 (centres undefined) | 0.68 | / | 0.9 | 77 | 19* | 107
COc1ccc(OC)c(S(=O)(=O)N2CCC(C(=O)NCc3ccccc3)CC2)c1 | 0.06 | 1 | 1.2 | 98 | 88 | 101
CNC(=O)NC(=O)CSc1nc2cc(C(=O)OC)ccc2c(=O)n1-c1ccccc1 | -0.27 | -10 | 1.1 | 109 | 81 | 102
Cc1cccc2cc(CN(Cc3nnnn3C3CCCC3)C3CCCCC3)c(=O)[nH]c12 | 0.76 | -5 | 1 | 83 | 78 | 102
Cc1cccc2nc(C(F)(F)F)nc(=O)n12 | 0.75 | 13 | 1.1 | / | / | /
O=c1[nH]c(=O)n(Cc2ccccc2)c2c1C(C(F)(F)F)(C(F)(F)F)N=C(c1ccco1)N2 | -3.5* | / | 1.1 | 70 | 59 | 72
COc1ccc(-c2nnn(Cc3ccccc3F)n2)cc1 | -1.6 | / | 2.3* | 101 | 90 | 92
CCCCn1c(SCC(=O)NC(C)CC)nc2ccc(N3CCOCC3)cc2c1=O (centres undefined) | -0.09 | / | / | / | / | /
CC1CN(C(=O)CN2C(=O)c3ccccc3S2(=O)=O)CC(C)O1 (centres undefined) | 0.06 | / | 1.2 | 108 | 101 | 101
COc1cc(C(=O)Nc2cc(-c3ccccc3)[nH]n2)cc(OC)c1OC | -0.23 | -1 | 1 | 64 | 25* | 83
c1ccc(CNc2ncnc3c2cnn3-c2ccccc2)cc1 | -0.79 | 85* | 1.2 | 60 | 26* | 70
Cc1ccc(OCC(=O)Nc2oc(-c3ccccc3)c(-c3ccccc3)c2C#N)cc1 | -1.3 | / | 1.1 | 75 | 28* | 98
C=C(C)CSc1nnc(-c2ccccc2)n1N | / | -3 | 1.1 | 97 | 103 | 98
CC(C)Cc1nnc(NC(=O)CSc2nc(=O)cc(N)n2-c2ccccc2)s1 | 0.07 | -9 | 1 | / | / | /
c1ccc(C2c3c(ccc4ccccc34)Oc3ncn4nc(-c5ccco5)nc4c32)cc1 (centres undefined) | -0.54 | / | / | / | / | /
COc1cc(C(=O)Nc2nc(OC)c(-c3ccccc3)c(OC)n2)cc(OC)c1OC | -2.2 | 12 | 1.1 | 64 | 32* | 85
CN(Cc1ccccc1)c1nc2c(c(=O)[nH]c(=O)n2C)n1CCOc1ccccc1 | -0.83 | 3 | 1.1 | 85 | 81 | 90
Cc1cnc(NC(=O)c2c(O)c3cccc4c3n(c2=O)CCC4)s1 | / | -10 | 1.1 | 89 | 5.7* | 97
O=C(NC1CC1)c1cc2c(s1)-c1ccccc1OC2 | / | 38* | 1.6 | 80 | 90 | 96
CCOC(=O)c1nc(S(C)(=O)=O)ncc1N1CCOCC1 | 0.25 | -6 | 1.1 | 93 | 91 | 97
O=C(Nc1nc(-c2ccc(Cl)s2)cs1)c1cccs1 | -3 | -3 | 1.4 | 69 | 34* | 90
CC(C)c1cc(C(=O)Nc2cc(Br)ccc2O)no1 | -1.4 | / | 1.9 | 99 | 73 | 94
COc1ccc(-c2noc(-c3ccc(Br)o3)n2)cc1OC | 0.64 | -7 | 1.5 | 29* | 81 | 88
Clc1ccc(OCc2nn3c(-c4ccco4)nnc3s2)c(Cl)c1 | 0.36 | -14 | 0.9 | 102 | 34* | 94
CCOC(=O)Cc1csc(NC(=O)COc2ccc(OC)cc2)n1 | / | 0 | 1 | 94 | 86 | 103
c1cc2c(cc1C1CCCCC1)c1c3n2CCCNC3CCC1 (centres undefined) | -0.43 | / | 0.2 | 2.7* | 1.3* | 2.6*
COc1ccc(-c2nnn(CC(=O)N(Cc3cccs3)C(C)C(=O)NC3CCCC3)n2)cc1OC (centres undefined) | 0.77 | 0 | 1.1 | 91 | 105 | 92
CCOc1ccc2[nH]c(=O)c(CN(CC3COCCO3)C(=O)c3ccco3)cc2c1 (centres undefined) | 0.95 | -4 | 1.1 | 85 | 88 | 103
